In assay [1] the test system is C6. Nature of the assay: Cytotoxicity against rat C6 glioma cell line. Type of assay: functional, cell-based. An outline of the steps:
(§1)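 Cells were maintained in 10% FCS BME (Basal Media Eagle). Compound exposure was in 2% FCS BME for 96 h at 37 °C in humidified 5% CO2. IC50 values came from dose-response experiments over a 4-day incubation.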

In assay [2] the test system is Astrocyte. Description: Cytotoxicity against rat astrocytes. Type of assay: functional, cell-based. Summed up: as §1
The subject of assay [3] is U-87 MG. Description: Cytotoxicity against human U87 cell line. Format: functional, cell-based, U-87MG ATCC.
Assay [4] relates to T98G. Nature of the assay: Cytotoxicity against human T98G cell line. Format: functional, cell-based.
For assay [5], the system named is MCF7. Description: Cytotoxicity against human MCF7 cell line. Type of assay: functional, cell-based.
The subject of assay [6] is A549. Description: Cytotoxicity against human A549 cell line. Format: functional, cell-based.
Assay [7] has as its system LNCaP. Nature of the assay: Cytotoxicity against human LNCaP cell line. Format: functional, cell-based.
Assay [8] has as its system HeLa. Description: Cytotoxicity against human HeLa cell line. Format: functional, cell-based.

Results on 17 molecules are retold here after ChEMBL document CHEMBL1149343, “Discovery of antiglioma activity of biaryl 1,2,3,4-tetrahydroisoquinoline derivatives and conformationally flexible analogues” (J Med Chem, 2006).

A word on the pIC50: it is −log10 of the IC50, conventionally taken in molar units.

pIC50: −log10 of the molar value.

In turn, `Nc1ccc(CC2NCCc3cc(O)c(O)cc32)cc1` (centres undefined) gave a negative logarithm of the IC50 (pIC50) in assay [1] of less than 4.30.

Consider `COc1cc2c(cc1OC)CN(CCc1ccc(-c3ccccc3)cc1)CC2`, for which the negative-log IC50 (pIC50) in assay [1] was 5.03; in assay [2], 4.81.

For the molecule `COc1cc2c(cc1OC)C(Cc1ccc(-c3ccccc3)cc1)NCC2` (centres undefined), the pIC50 was 5.39 in assay [1] and 4.08 in assay [2].

Consider `O=C(c1ccccc1)c1ccc(CC2NCCc3cc(O)c(O)cc32)cc1` (centres undefined), for which the results for the negative logarithm of the IC50 (pIC50) in assay [1] and in assay [2] were 5.03 and 4.68, respectively.

Turning to `Oc1ccc(CCNCCc2ccc(-c3ccccc3)cc2)cc1O`, the figures for the pIC50 in assay [1] and in assay [2] were 5.07 and less than 4.00, respectively.

On to `C=C1C(OC(=O)N(C)C)=C(c2ccc(C)cc2)Oc2cc(Cl)ccc2N1C`, for which the pIC50 in assay [1] is 4.43.

For the molecule `COc1cc2c(cc1OC)C(Cc1ccc(C(=O)c3ccccc3)cc1)NCC2` (centres undefined), the pIC50 in assay [1] and in assay [2] was 4.40 each time.

For `CN1CCc2cc(O)c(O)cc2C1Cc1ccc(-c2ccccc2)cc1` (centres undefined), the pIC50 was 5.10 in assay [1] and 4.82 in assay [2].

In assay [1], `COc1cc(C(O)C2CNCCc3cc(O)c(O)cc32)cc(OC)c1OC` (centres undefined) gave a negative-log IC50 (pIC50) of less than 4.30.

Take `COc1ccc(CCN(C)CCc2ccc(-c3ccccc3)cc2)cc1OC`: the figures for the pIC50 in assay [1] and in assay [2] were 4.90 and 4.41, respectively.

Consider `Oc1cc2c(cc1O)C(Cc1ccc(-c3ccccc3)cc1)NCC2` (centres undefined), for which the negative logarithm of the IC50 (pIC50) in assay [1] is 5.59; in assay [2], 4.54; in assay [3], 4.59; in assay [4] it was 4.99; in assay [5], 5.42; in assay [6] it was 4.99. The negative-log IC50 (pIC50) in assay [7] was 4.97; in assay [8] it was 5.52.

With `O=NN(CCCl)C(=O)NCCCl` [CARMUSTINE], the pIC50 in assay [1] is 5.03; in assay [2], 3.81.

As to `O=c1[nH]cc(F)c(=O)[nH]1` [FLUOROURACIL], the values for the negative logarithm of the IC50 (pIC50) in assay [1] and in assay [2] were 5.21 and less than 4.00, respectively.

With `N[C@@H](Cc1ccc(N(CCCl)CCCl)cc1)C(=O)O` [MELPHALAN], the pIC50 in assay [1] was 4.90; in assay [2], 4.47.

Molecule `CCC(C)N(C)C(=O)c1cc2ccccc2c(-c2ccccc2Cl)n1` (centres undefined) [PK-11195] showed a pIC50 in assay [1] of 4.14.

Turning to `CN1C(=O)CN=C(c2ccc(Cl)cc2)c2cc(Cl)ccc21` [RO-54864], the pIC50 in assay [1] was 4.02.

In turn, `COc1cc(C[C@@H]2NCCc3cc(O)c(O)cc32)cc(OC)c1OC` [TRETOQUINOL] gave a pIC50 in assay [1] of less than 4.30.
